Values after ≈ are worked out from the molar mass of the structure shown. Active and inactive are the calls of the source. The calls are words filed in the database; no cut-off is given here.
Experiments:
[1] = biological target: T1, Quinolone resistance protein NorA (Staphylococcus aureus) (UniProt P0A0J7); assay: Inhibition of NorA efflux pump in Staphylococcus aureus K2361 assessed as reduction of ethidium bromide efflux at 0.5 uM […]
T1 sequence (whole entry): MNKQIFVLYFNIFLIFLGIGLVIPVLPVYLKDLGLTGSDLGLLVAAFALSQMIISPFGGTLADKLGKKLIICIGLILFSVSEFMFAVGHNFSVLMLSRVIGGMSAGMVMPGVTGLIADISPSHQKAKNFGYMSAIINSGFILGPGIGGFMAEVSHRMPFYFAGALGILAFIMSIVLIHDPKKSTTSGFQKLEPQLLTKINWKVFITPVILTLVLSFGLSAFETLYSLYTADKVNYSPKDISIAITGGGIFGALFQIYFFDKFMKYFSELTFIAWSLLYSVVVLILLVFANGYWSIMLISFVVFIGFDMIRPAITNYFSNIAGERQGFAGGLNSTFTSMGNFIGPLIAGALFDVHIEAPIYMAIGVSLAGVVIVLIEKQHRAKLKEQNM

Staphylococcus aureus [2] = assay: Antibacterial activity against Staphylococcus aureus K1758-A overexpressing mepA by broth microdilution technique; format: functional
Summary of the method: (§1)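 S. aureus K1758-P is the susceptible control for K1758-A, a K1758-background strain carrying a constructed plasmid for mepA overexpression. MIC was determined on both.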

Staphylococcus aureus [3] = assay: Antibacterial activity against Staphylococcus aureus K1758-P by broth microdilution technique; format: functional; summary of the method: as §1
Staphylococcus aureus [4] = assay: Antibacterial activity against Staphylococcus aureus K2361 overexpressing norA by broth microdilution technique; format: functional
Summary of the method: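 MIC assessed on norA-overexpressing S. aureus K2361, paired with K1902 as its susceptible control.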

Staphylococcus aureus [5] = assay: Antibacterial activity against Staphylococcus aureus K1902 by broth microdilution technique; format: functional
Pseudomonas aeruginosa [6] = assay: Antibacterial activity against Pseudomonas aeruginosa K1536 overexpressing mexCD by broth microdilution technique; format: functional
Summary of the method: (§2)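 MIC tested on P. aeruginosa PAO1, the susceptible control, and on its derivatives OCR1 (mexAB overexpresser) and K1536 (mexCD overexpresser).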

Pseudomonas aeruginosa [7] = assay: Antibacterial activity against Pseudomonas aeruginosa OCR1 overexpressing mexAB by broth microdilution technique; format: functional; summary of the method: as §2
Pseudomonas aeruginosa [8] = assay: Antibacterial activity against Pseudomonas aeruginosa PAO1 by broth microdilution technique; format: functional; summary of the method: as §2
Escherichia coli [9] = assay: Antibacterial activity against Escherichia coli AG102 overexpressing acrAB by broth microdilution technique; format: functional
Summary of the method: (§3)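 MIC determined against E. coli AG102, an acrAB overexpresser, alongside its susceptible parental control AG100.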

Escherichia coli [10] = assay: Antibacterial activity against Escherichia coli AG100 by broth microdilution technique; format: functional; summary of the method: as §3
Staphylococcus aureus [11] = assay: Inhibition of MepA efflux pump in Staphylococcus aureus K2361 assessed as reduction of ethidium bromide efflux at 30 uM for 5 mins; conditions: in the assay text read “K1758-A” for “K2361”
[12] = biological target: T1, Quinolone resistance protein NorA (Staphylococcus aureus); conditions: 30 uM
Staphylococcus aureus [13] = assay: Antibacterial activity against ciprofloxacin-resistant Staphylococcus aureus at > 100 ug/ml by broth microdilution technique; format: functional, organism-based
[14] = biological target: T1, Quinolone resistance protein NorA (Staphylococcus aureus); assay: Inhibition of NorA efflux pump in Staphylococcus aureus K2361 assessed as reduction of ethidium bromide efflux for 5 mins
Staphylococcus aureus [15] = assay: Inhibition of MepA efflux pump in Staphylococcus aureus […] assessed as reduction of ethidium bromide efflux for 5 mins
Staphylococcus aureus [16] = assay: Inhibition of MepA efflux pump in Staphylococcus aureus K2361 assessed as reduction of ethidium bromide efflux at 10 uM for 5 mins; conditions: in the assay text read “K1758-A” for “K2361”
Staphylococcus aureus [17] = assay: Inhibition of MepA efflux pump in Staphylococcus aureus K2361 assessed as reduction of ethidium bromide efflux at 2 uM for 5 mins; conditions: in the assay text read “K1758-A” for “K2361”
Staphylococcus aureus [18] = assay: Inhibition of MepA efflux pump in Staphylococcus aureus K2361 assessed as reduction of ethidium bromide efflux at 0.5 uM […]; conditions: in the assay text read “K1758-A” for “K2361”
[19] = biological target: T1, Quinolone resistance protein NorA (Staphylococcus aureus); assay: Inhibition of NorA efflux pump in Staphylococcus aureus K2361 assessed as reduction of ethidium bromide efflux at 10 uM for 5 mins
[20] = biological target: T1, Quinolone resistance protein NorA (Staphylococcus aureus); assay: Inhibition of NorA efflux pump in Staphylococcus aureus K2361 assessed as reduction of ethidium bromide efflux at 2 uM for 5 mins

Row | inhibition [1] [%] | Compound | MIC (Staphylococcus aureus [2]) [µg/mL] | MIC (Staphylococcus aureus [3]) [µg/mL] | MIC (Staphylococcus aureus [4]) [µg/mL] | MIC (Staphylococcus aureus [5]) [µg/mL] | MIC (Pseudomonas aeruginosa [6]) [µg/mL] | MIC (Pseudomonas aeruginosa [7]) [µg/mL] | MIC (Pseudomonas aeruginosa [8]) [µg/mL] | MIC (Escherichia coli [9]) [µg/mL] | MIC (Escherichia coli [10]) [µg/mL] | also measured
1 | 20 | NCc1ccc(NC(=O)Nc2ccccc2)cc1 | – | – | – | – | – | – | – | – | – | –
2 | – | CC1COc2c(N3CCN(C)CC3)c(F)cc3c(=O)c(C(=O)O)cn1c23 (stereo not given) [OFLOXACIN] | 1.25 (≈ 3.46 µM) | 0.63 (≈ 1.74 µM) | 2.5 (≈ 6.92 µM) | 0.63 (≈ 1.74 µM) | 6.25 (≈ 17.3 µM) | 6.25 (≈ 17.3 µM) | 1.25 (≈ 3.46 µM) | 0.16 (≈ 0.443 µM) | 0.08 (≈ 0.221 µM) | –
3 | 20 | NCc1ccc(NC(=O)Nc2ccc(Cl)cc2)cc1 | – | – | – | – | – | – | – | – | – | –
4 | – | COC(=O)[C@H]1[C@H]2C[C@@H]3c4[nH]c5cc(OC)ccc5c4CCN3C[C@H]2C[C@@H](OC(=O)c2cc(OC)c(OC)c(OC)c2)[C@@H]1OC | – | – | – | – | – | – | – | – | – | inhibition (Staphylococcus aureus [11]): 32%; inhibition [12]: 81%
5 | 20 | O=C(Nc1ccccc1)Nc1ccccc1 | – | – | – | – | – | – | – | – | – | –
6 | – | O=C(O)c1cn(C2CC2)c2cc(N3CCNCC3)c(F)cc2c1=O [CIPROFLOXACIN] | 0.63 (≈ 1.9 µM) | 0.16 (≈ 0.483 µM) | 2.5 (≈ 7.54 µM) | 0.16 (≈ 0.483 µM) | 0.78 (≈ 2.35 µM) | 0.78 (≈ 2.35 µM) | 0.16 (≈ 0.483 µM) | 0.04 (≈ 0.121 µM) | ≤ 0.019 | –
7 | – | O=C(Nc1ccccc1)Nc1ccc(CN2CCN(c3cc4c(cc3F)c(=O)c(C(=O)O)cn4C3CC3)CC2)cc1 | 0.63 (≈ 1.13 µM) | 0.63 (≈ 1.13 µM) | 1.25 (≈ 2.25 µM) | 0.31 (≈ 0.558 µM) | 50 (≈ 90 µM) | 50 (≈ 90 µM) | 50 (≈ 90 µM) | 10 (≈ 18 µM) | 5 (≈ 9 µM) | Activity (Staphylococcus aureus [13]): inactive; Activity [14]: inactive; Activity (Staphylococcus aureus [15]): inactive
8 | – | NCCC[C@@H](NC(=O)[C@@H](N)Cc1ccccc1)C(=O)N1CCN(c2cc3c(cc2F)c(=O)c(C(=O)O)cn3C2CC2)CC1 | > 10 | 10 (≈ 16.9 µM) | > 10 | 10 (≈ 16.9 µM) | 50 (≈ 84.4 µM) | 50 (≈ 84.4 µM) | 50 (≈ 84.4 µM) | 10 (≈ 16.9 µM) | 10 (≈ 16.9 µM) | –
9 | – | NCCC[C@H](N)C(=O)N[C@@H](Cc1ccccc1)C(=O)N1CCN(c2cc3c(cc2F)c(=O)c(C(=O)O)cn3C2CC2)CC1 | – | > 10 | – | > 10 | 50 (≈ 84.4 µM) | 50 (≈ 84.4 µM) | 50 (≈ 84.4 µM) | 10 (≈ 16.9 µM) | 10 (≈ 16.9 µM) | –

Row | Compound | inhibition [1] [%] | MIC (Staphylococcus aureus [2]) [µg/mL] | MIC (Staphylococcus aureus [3]) [µg/mL] | MIC (Staphylococcus aureus [4]) [µg/mL] | MIC (Staphylococcus aureus [5]) [µg/mL] | MIC (Pseudomonas aeruginosa [6]) [µg/mL] | MIC (Pseudomonas aeruginosa [7]) [µg/mL] | MIC (Pseudomonas aeruginosa [8]) [µg/mL] | MIC (Escherichia coli [9]) [µg/mL] | MIC (Escherichia coli [10]) [µg/mL] | also measured
10 | CC1COc2c(NCc3ccc(NC(=O)Nc4ccccc4)cc3)c(F)cc3c(=O)c(C(=O)O)cn1c23 (stereo not given) | 73.6 | – | > 100 | 100 (≈ 199 µM) | > 100 | 100 (≈ 199 µM) | 50 (≈ 99.5 µM) | 50 (≈ 99.5 µM) | 10 (≈ 19.9 µM) | 10 (≈ 19.9 µM) | inhibition (Staphylococcus aureus [16]): 84.1%; inhibition (Staphylococcus aureus [17]): 65.9%; inhibition (Staphylococcus aureus [18]): 53.4%; inhibition [19]: 96.4%; inhibition [20]: 85.6%
